In publication PMC8978969 (RSC Advances, 2022):
In brackets after ≈: the same amount, converted by molar mass. Several values for one entry are separate records, joined by “and”; a condition that tells them apart may be missing. Identical values can stand only once.

Experiments:
Equilibrium solubility = type: physicochemical; conditions: for solubility at 24 h: thermodynamic from solid
[1] = Partition coefficients by shake-flask method; type: physicochemical
How it was run: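 Shake-flask method per OECD guidelines. n-Octanol and ultrapure water were mutually saturated by 24 h in a thermostat shaker, then 72 h standing. After partitioning, phases were centrifuged to separate completely, and drug in each phase was measured by HPLC to give logP. For logD7.4, 0.01 M PBS pH 7.4 replaced water, with otherwise identical steps.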

Solution stability assay = type: physicochemical; conditions: 37 °C
[2] = 24 h kinetic saturation solubilities; type: physicochemical
[3] = Gastrointestinal tract parallel artificial membrane permeability assay; type: in vitro ADME; conditions: PAMPA
How it was run: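 Donor solutions were made in Tris buffer pH 6.5 at several drug concentrations starting from 150 μg ml−1. The acceptor-well hydrophobic filter (0.45 μm) was coated with 2% soybean L-α-phosphatidylcholine in n-dodecane, and the acceptor held Tris buffer pH 7.4. The sandwich was incubated 16 h at room temperature. Receiver solution was quantified by HPLC, n = 6. Papp (cm s−1) was calculated from a published equation.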

Cytotoxicity test = type: cell-based; conditions: human, Caco-2 cells
How it was run: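 Caco-2 cells were grown in DMEM with 10% FBS and 1% penicillin/streptomycin at 37 °C in 5% CO2. Cells were seeded at 4 × 10^3 per well and left 16 h. Test compounds were dissolved in DMSO and serially diluted in DMEM, then applied for 24 h. CCK-8 was added for 3 h and absorbance read at 450 nm. IC50 was derived from a concentration–survival plot, mean ± SD of triplicates.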

**Q.** Which results are given for `Cc1ccc(S(=O)(=O)NC(=O)NN2CC3CCCC3C2)cc1` (stereo not drawn) [GLI, Gliclazide]?
**A.** solubility at 24 h (Equilibrium solubility; FaSSIF, 37 °C, pH 6.5, fassif): 196 ± 3.32 µg/mL (≈ 606 µM); solubility at 24 h (Equilibrium solubility; FeSSIF, 37 °C, pH 5, fessif): 30.1 ± 1.07 µg/mL (≈ 93.2 µM); solubility at 24 h (Equilibrium solubility; Milli-Q water, 37 °C, water): 43.5 ± 1.67 µg/mL (≈ 135 µM); solubility at 24 h (Equilibrium solubility; PBS 7.4, 37 °C, pH 7.4, aqueous buffer): 1590 ± 103 µg/mL (≈ 4910 µM); solubility at 24 h (Equilibrium solubility; SIF, 37 °C, pH 6.8, fassgf or other biorelevant): 584 ± 23 µg/mL (≈ 1810 µM); solubility thermodynamic at 24 h (Equilibrium solubility; Tris buffer pH 6.5, pH 6.5): 178 µg/mL (≈ 550 µM); solubility at 24 h (Equilibrium solubility; blank FaSSIF, 37 °C, pH 6.5, aqueous buffer): 190.6 ± 0.63 µg/mL (≈ 589 µM); solubility at 24 h (Equilibrium solubility; blank FeSSIF, 37 °C, pH 5, aqueous buffer): 28.7 ± 0.99 µg/mL (≈ 88.7 µM); logD ([1]; n-octanol/PBS 7.4, pH 7.4): 0.45 ± 0.01; logP ([1]; n-octanol/water): 1.71 ± 0.03; Solution stability in SIF (Solution stability assay; SIF, whole experiment period (24 h)): relatively stable; Initial content remained at 24 h (Solution stability assay; pH 7.4 buffer (PBS 7.4), 20 μg ml^−1 GLI, 24 h): zero; solubility kinetic at 12 h ([2]; Milli-Q water): 40.3 µg/mL (≈ 125 µM); Time within which peak concentration was achieved ([2]; PBS 7.4, SIF and FaSSIF): ≤ 6 h; Time of peak concentration ([2]; water): 4 h; Papp at 16 h, 150 μg ml^−1 [3]: 2.46 ×10⁻⁶ cm/s; IC50 at 24 h (Cytotoxicity test): 20.8 ± 1.11 mM

**Q.** What does the source list for “Gliclazide tributyl(tetradecyl)phosphonium ionic liquid [[P6,6,6,14][GLI]]”?
**A.** Solubility, FaSSIF (Equilibrium solubility; FaSSIF (pH 6.5), 37 °C, as GLI, n = 3, mean ± SD): 34.53 ± 2.79 µg/mL; Solubility, PBS 7.4 (Equilibrium solubility; PBS pH 7.4, 37 °C, as GLI, n = 3, mean ± SD): 301.87 ± 6.82 µg/mL; Solubility, SIF (Equilibrium solubility; SIF (pH 6.8), 37 °C, as GLI, n = 3, mean ± SD): 102.43 ± 11.54 µg/mL; Solubility, Blank FaSSIF (Equilibrium solubility; blank FaSSIF, 37 °C, as GLI, n = 3, mean ± SD): 32.14 ± 1.56 µg/mL; Solubility, Water (Equilibrium solubility; water, 37 °C, 24 h, as GLI, n = 3, mean ± SD): 1.5 µg/mL and 1.51 ± 0.13 µg/mL; log D7.4 ([1]; n-octanol/PBS 7.4, 37 °C): 0.69 ± 0.02; log P ([1]; n-octanol/water, 37 °C): 2.72 ± 0.24
